Laboratory results published in ChEMBL document CHEMBL2203235, “Optimization of a natural product-based class of γ-secretase modulators” (J Med Chem, 2012).
One block for each molecule: values may come before it.

Experiments:
[1] = Metabolic stability in human liver microsomes assessed as compound remaining at 1 uM at 60 mins by LC/MS/MS analysis in absence of NADPH; format: ADME, Microsome; details: liver microsomes, read-out: Stability
Method in brief: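 Human liver microsomes were run without NADPH as a qualitative read of susceptibility to enzymatic hydrolysis. The read-out was percent parent remaining at 60 min.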

CHO-2B7 = assay: Modulation of gamma secretase in CHO-2B7 cells assessed as reduction in amyloid beta 40 level at 100 uM after 5 hrs by MSD ELISA; format: cell-based; set-up: scale not given: the % may be the effect or the level left; details: Cricetulus griseus
[2] = Modulation of gamma secretase in CHO-2B7 cells assessed as reduction in amyloid beta 42 level after 5 hrs by MSD ELISA; format: cell-based; details: Cricetulus griseus, CHO-2B7, 5 h
CHO [3] = assay: Modulation of gamma secretase in CHO cells expressing human APP assessed as increase in amyloid beta (1 to 39) level at 3 uM after 6 hrs by LC/MS/MS analysis relative to control; format: cell-based; details: Cricetulus griseus
Method in brief: (§1)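 Cells were treated at 3 μM or 2 μM. Secreted Aβ peptides (Aβ37, 38, 39, 40, 42) were quantified by immunoprecipitation followed by LC/MS/MS. Changes are expressed relative to vehicle-treated cells.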

Mus musculus [4] = assay: Antialzheimer activity in CD1 mouse assessed as reduction in amyloid beta 42 level at 30 mg/kg, ip at 6 hrs relative to vehicle-treated control; format: functional; set-up: scale not given: the % may be the effect or the level left; details: route intraperitoneal
Method in brief: (§2)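 CD-1 mice received a single IP or PO dose (n = 12 per group) and were sampled at 6 h. Plasma and brain drug concentrations were measured in μM. Aβ42, Aβ40 and Aβ38 in brain homogenate are expressed as percent lowering versus vehicle. Statistical significance was assessed against vehicle.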

[5] = Half life in CD1 mouse at 1 mg/kg, iv; details: in vivo
[6] = Drug uptake in CD1 mouse brain at 1 mg/kg, iv at 6 hrs
[7] = Drug uptake in CD1 mouse brain at 100 mg/kg, ip at 6 hrs; format: ADME, organism-based; set-up: dose 100 mg/kg, route intraperitoneal; details: read-out: Drug uptake; method in brief: as §2
Mus musculus [8] = assay: Antialzheimer activity in CD1 mouse assessed as reduction in amyloid beta 38 level at 100 mg/kg, ip at 6 hrs relative to vehicle-treated control; format: functional; set-up: scale not given: the % may be the effect or the level left; details: route intraperitoneal; method in brief: as §2
Mus musculus [9] = assay: Antialzheimer activity in CD1 mouse assessed as reduction in amyloid beta 40 level at 30 mg/kg, ip at 6 hrs relative to vehicle-treated control; format: functional; set-up: scale not given: the % may be the effect or the level left; details: route intraperitoneal; method in brief: as §2
[10] = Volume of distribution in CD1 mouse at 1 mg/kg, iv; details: in vivo
CHO [11] = assay: Modulation of gamma secretase in CHO cells expressing human APP assessed as amyloid beta (1 to 42) level at 3 uM after 6 hrs by LC/MS/MS analysis (reference value: 0.6 ng); format: cell-based; details: Cricetulus griseus; method in brief: as §1
Mus musculus [12] = assay: Antialzheimer activity in CD1 mouse assessed as reduction in amyloid beta 40 level at 100 mg/kg, ip at 6 hrs relative to vehicle-treated control; format: functional; set-up: scale not given: the % may be the effect or the level left; details: route intraperitoneal; method in brief: as §2
[13] = Drug uptake in CD1 mouse brain at 30 mg/kg, ip at 6 hrs; format: ADME, organism-based; set-up: dose 30 mg/kg, route intraperitoneal; details: read-out: Drug uptake; method in brief: as §2
Liver microsomes = assay: Metabolic stability in human liver microsomes at 1 uM after 60 mins by LC/MS/MS analysis; details: 1 h
Mus musculus [14] = assay: Antialzheimer activity in CD1 mouse assessed as reduction in amyloid beta 38 level at 30 mg/kg, ip at 6 hrs relative to vehicle-treated control; format: functional; set-up: scale not given: the % may be the effect or the level left; details: route intraperitoneal; method in brief: as §2
CHO [15] = assay: Modulation of gamma secretase in CHO cells expressing human APP assessed as reduction amyloid beta (1 to 38) level at 3 uM after 6 hrs by LC/MS/MS analysis relative to control; format: cell-based; set-up: scale not given: the % may be the effect or the level left; details: Cricetulus griseus; method in brief: as §1
in vivo [16] = details: CD1, mouse, po, 30 mg/kg
[17] = Plasma concentration in CD1 mouse at 1 mg/kg, iv at 6 hrs
[18] = Ratio of drug uptake in brain to plasma in CD1 mouse at 30 mg/kg, po at 6 hrs; details: brain and plasma
in vivo [19] = details: CD1, mouse, po, 30 mg/kg; remark: listed apart in the source
CHO [20] = assay: Modulation of gamma secretase in CHO cells expressing human APP assessed as amyloid beta (1 to 40) level at 3 uM after 6 hrs by LC/MS/MS analysis (reference value: 10.2 ng); format: cell-based; details: Cricetulus griseus; method in brief: as §1
SUP-T1 = assay: Inhibition of notch-mediated NICD release in human SUP-T1 cells at 4 uM after 18 hrs by immunoblotting assay; format: cell-based
[21] = Modulation of gamma secretase in CHO-2B7 cells assessed as reduction in amyloid beta 38 level after 5 hrs by MSD ELISA; format: cell-based; details: Cricetulus griseus, CHO-2B7, 5 h
CHO [22] = assay: Modulation of gamma secretase in CHO cells expressing human APP assessed as increase in amyloid beta (1 to 37) level at 3 uM after 6 hrs by LC/MS/MS analysis relative to control; format: cell-based; details: Cricetulus griseus; method in brief: as §1
[23] = Ratio of drug uptake in brain to plasma in CD1 mouse at 1 mg/kg, iv at 6 hrs; details: brain and plasma
Mus musculus [24] = assay: Antialzheimer activity in CD1 mouse assessed as reduction in amyloid beta 42 level at 100 mg/kg, ip at 6 hrs relative to vehicle-treated control; format: functional; set-up: scale not given: the % may be the effect or the level left; details: route intraperitoneal; method in brief: as §2
[25] = Clearance in CD1 mouse at 1 mg/kg, iv; details: in vivo
[26] = Plasma concentration in CD1 mouse at 100 mg/kg, ip at 6 hrs; format: ADME, organism-based; set-up: dose 100 mg/kg, route intraperitoneal; method in brief: as §2
[27] = Inhibition of gamma secretase in CHO-2B7 cells assessed as reduction in total amyloid beta level after 5 hrs by MSD ELISA; format: cell-based; details: Cricetulus griseus, CHO-2B7, 5 h
[28] = Plasma concentration in CD1 mouse at 30 mg/kg, ip at 6 hrs; format: ADME, organism-based; set-up: dose 30 mg/kg, route intraperitoneal; method in brief: as §2
[29] = Modulation of gamma secretase in CHO-2B7 cells assessed as reduction in amyloid beta 40 level after 5 hrs by MSD ELISA; format: cell-based; details: Cricetulus griseus, CHO-2B7, 5 h

Compound: CC(=O)OC[C@H]1C[C@@H](C)[C@H]2[C@H](O1)[C@H](O)[C@@]1(C)[C@@H]3CC[C@H]4C(C)(C)[C@@H](O[C@H]5CN(C(=O)CC6CC6)CCO5)CC[C@@]45C[C@@]35CC[C@]21C
remaining at 1 h, 1 µM [1]: 23% | Activity (CHO-2B7): 66% | IC50 [2]: 240 nM

half-life [5]: 2.5 h | concentration at 6 h [6]: 9 nM | concentration at 6 h [7]: 23000 nM | Vd [10]: 0.42 L/kg | concentration at 6 h [13]: 1600 nM | Stability (Liver microsomes): Stable | Cmax (in vivo [16]): 3600 nM | concentration at 6 h [17]: 35 nM | Kp at 6 h [18]: 0.4 | bioavailability (in vivo [19]): 19% | IC50 [21]: 380 nM | IC50 [2]: 270 nM | Kp at 6 h [23]: 0.26 | clearance [25]: 4.83 mL/min/kg | concentration at 6 h [26]: 12000 nM | IC50 [27]: 12000 nM | concentration at 6 h [28]: 2200 nM | IC50 [29]: 9900 nM
Compound: CCO[C@@H]([C@H]1C[C@@H](C)[C@H]2[C@H](O1)[C@H](O)[C@@]1(C)[C@@H]3CC[C@H]4C(C)(C)[C@@H](O[C@H]5CN(CCOC)CCO5)CC[C@@]45C[C@@]35CC[C@]21C)C(C)(C)O
Activity (CHO [3]): 310% | Activity (Mus musculus [4]): 7% | Activity (Mus musculus [8]): 31% | Activity (Mus musculus [9]): 8% | Activity (CHO [11]): Below limit of detection | Activity (Mus musculus [12]): 30% | Activity (Mus musculus [14]): 4% | Activity (CHO [15]): 58% | Activity (CHO [20]): 6.2 ng | inhibition (SUP-T1): 0% | Activity (CHO [22]): 50% | Activity (Mus musculus [24]): 46%
